# In the library only some 3.7% were active in any assay of this set; here they are far more common.
# Redox H2O2 prof = compounds producing H2O2 with reducing agent – biochemical, NIH compound library profiling, artefact control for MLSCN library redox annotation, primary screen; DTT-dependent redox cycling H2O2, phenol red/HRP absorbance; 100% = 100 µM peroxide control, 0% = buffer; AID 878; 0.03% of 200,000 active; activation, % at 10 µM;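 active = activation of at least 50% relative to the plate's high and low controls in the primary single-dose screen; inactive = activation below 50%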;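 also: compound incubated with DTT at 0.8 mM final as the reducing agent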
# ROMK mod = human ROMK K+ channel modulation, primary screen. Tet-inducible ROMK, thallium flux fluorescence; actives lie on both sides. B-score at 10 µM. 2% of 130,000 active;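 active = signal ratio slope over the read window, or its plate-corrected B-score, at least 3 SD from the plate mean, either direction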;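 also: B-score of the F/F0 ratio slope over 7 to 12 s after thallium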
# KCC2 mod = KCC2 (human) Cl- transport modulation. KCC2 cells, thallium flux FluoZin-2 fluorescence. B-score of Tl+ flux slope (higher = more flux/activation; lower = inhibition) at 10 µM. 2.2% of 190,000 active. AID 1456;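 active = thallium flux slope and its plate-corrected score both differing from the plate sample mean at a set confidence after two filtering rounds, in either direction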;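 also: slope of fluorescence scaled to starting intensity during 10 to 20 s after thallium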
# b-catenin transl = alters nuclear translocation of beta-catenin in HeLa cells | immunofluorescence imaging | nuclear translocation activity, % at 5 µM | 0.3% of 190,000 active;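 active = nuclear translocation activity above 50% at 5 µM, with a well cell count of 50 or more; inconclusive = wells under 50 cells across six images, flagged as toxic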;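 also: per-cell ratio of nuclear to cytoplasmic median beta-catenin stain intensity; plate controls were DMSO negative control for no effect and GSK-3 inhibitor IX positive control for full effect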
#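 Signal – beta-catenin immunofluorescence imaging with DAPI · Test system – human HeLa cell line · Dosing – 5 µM primary single dose, 0.1% DMSO, 0.02–20 µM confirmation series · Measure – % activation, nuclear-to-cytoplasmic median beta-catenin signal ratio per cell · Incubation – 24 h compound exposure at 37°C, 5% CO2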
# MT stabilizer = stabilizes microtubules in HeLa cells; HeLa tubulin immunostaining HCS, 24 h; share of cells brighter than vehicle mean+2SD; % tubulin-high responders, % at 10 µM; 0.83% of 200,000 active; AID 2205;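 active = plate Z-score above 3 for both tubulin-high and condensed-nucleus cell shares, with cell loss under 80%, at 10 µM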;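 also: anti alpha tubulin signal scored within the nucleus-defined area of each cell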
# ROMK hit retest = confirmation of human ROMK potassium channel modulators | shares compounds with ROMK mod | ROMK thallium flux, fluorescence ratio; stronger effect = lower value | 54% of 3,000 active | normalized thallium flux (F/F0 slope) at 10 µM;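 active = Flux at 10 µM at least 3 SD below or above vehicle control mean in one or both replicates; inconclusive = no clear call, values can overlap the other calls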
# Active calls of the source: *; u = inconclusive; x = no result given.
SMILES,Redox H2O2 prof,ROMK mod,KCC2 mod,b-catenin transl,MT stabilizer,ROMK hit retest
CCOC(=O)COc1ccc(Br)cc1/C=C/c1[nH]c(=O)[nH]c(=O)c1[N+](=O)[O-],-2,-2.7*,2.5,0,6,0.051*
O=S(=O)(Oc1ccc(Cl)cc1)c1cccc2cccnc12,x,x,-0.82,-3,x,x
CCOC(=O)C(C(=O)OCC)N(C#N)c1nc(N(C)C)nc(N(C)C)n1,-2,0.0074,1.6,0,3,x
COc1ccc(Nc2nnc(SCC(=O)Nc3ccc4[nH]c(=O)[nH]c4c3)s2)cc1,0,0.32,-0.9,3,4,x
NS(=O)(=O)c1cccc(NC(=O)COC(=O)CCCc2c[nH]c3ccccc23)c1,0,-0.33,-0.051,-4,7,x
COc1ccc(C(N)=S)cc1,0,0.24,0.99,3,2,x
COC(=O)c1cc([N+](=O)[O-])c(-n2cncn2)c([N+](=O)[O-])c1,0,-7.8*,-0.61,-1,2,0.043*
O=C1CC(/C=C/c2ccc([N+](=O)[O-])cc2)=Nc2ccccc2N1,x,x,-0.78,2,x,0.057*
CC1Cc2ccccc2N1C(=O)c1cccnc1 (stereo not drawn),0,x,1.5,0,2,x
COc1ccccc1Cn1c(CCCO)nc2ccccc21,1,-3.8*,x,-2,3,u
CC1CCN(c2ccc([N+](=O)[O-])cc2C(=O)O)CC1,0,0.035,0.74,-2,4,x
Cc1cccc(-c2nc(CS(=O)CC(=O)NCCCSC3CCCCC3)c(C)o2)c1 (stereo not drawn),2,-4*,-1.1,-1,5,0.059*
COC(=O)CCn1c(C)cc(C(=O)COc2ccccc2C(N)=O)c1C,0,-5.4*,-0.46,-4,3,u
COc1ccccc1-c1cc(C(=O)Nc2cccnc2)no1,0,5.1*,-1.5,70*,24*,0.081
Cn1c(CSCc2ccccc2)nnc1SCC(=O)Nc1ccc(C(=O)O)cc1,1,0.98,0.46,0,2,x
O=C(Nc1ccc(O)c(-c2nc3ccccc3o2)c1)C1(c2ccc(Br)cc2)CCCC1,1,x,0.18,4,5,0.079
NC1=CC(=O)c2cccc3cccc1c23,-5,-3.8*,x,x,9,0.051*
COc1ccccc1Sc1nc(-c2ccccn2)ncc1OC,11,0.44,x,-2,1,x
CC(C)c1ccc2oc(-c3ccc(N)cc3)nc2c1,2,x,-0.014,0,4,0.081
Cc1cc(=O)[nH]c(SCC(=O)Nc2ccc(F)cc2)c1C#N,0,x,0.008,-1,2,x
CC(/C=N/NC(=O)c1n[nH]c2c1CCC2)=C\c1ccccc1,0,5.5*,-0.62,215*,11,0.09
O=C(Cc1ccc(Cl)cc1)Nc1cccc(-c2nnc(-c3ccco3)o2)c1,4,2.3e-05,0.69,x,3,x
CSc1nnc(SCC2=NNC(=O)SC2)s1,0,0.59,0.018,2,6,x
Cc1nnc(N/N=C/c2ccc(-c3ccccc3F)o2)n1N,1,-2.5*,-1.5,-2,3,0.059*
O=C(Nc1ccc2oc(=O)ccc2c1)c1cc([N+](=O)[O-])ccc1N1CCOCC1,-1,-7.3*,-0.63,-4,6,0.031*
SMILES,Redox H2O2 prof,ROMK mod,KCC2 mod,b-catenin transl,MT stabilizer,ROMK hit retest
c1ccc(N2CCOCCOCCOCCOCCOCC2)cc1,0,-6.7*,0.51,2,1,0.085
COc1cc(NC(=O)C2CCCN2C(=O)OCc2ccccc2)cc(OC)c1 (stereo not drawn),0,-0.24,0.19,0,3,x
CCN1CCc2c(sc(NC(=S)NC(=O)c3ccc(Cl)cc3)c2C(N)=O)C1,x,x,-0.75,0,x,x
O=C(NCc1ccco1)c1cc(-c2ccc3c(c2)OCO3)on1,0,0.21,x,0,4,x
CCOC(=O)N1CCN(S(=O)(=O)c2ccc3c(c2)OCC(=O)N3)CC1,1,-2.5*,1.1,-1,3,0.058*
CC(CN1CCNCC1)(NS(=O)(=O)c1ccccc1)c1ccccc1 (stereo not drawn),0,-4.5*,x,-1,3,0.062*
COc1cc(/C=C2\SC(=S)N(Nc3ncc(C(F)(F)F)cc3Cl)C2=O)ccc1O,0,-3.7*,-0.65,x,7,0.064*
CCOC(=O)c1ccc(NC(=O)N2CCN(Cc3ccccc3)CC2)cc1,0,0.29,-5.4,0,3,x
Cc1ccc(-c2nn(-c3ccccc3)cc2C2SCC(=O)N2Cc2ccccc2)o1 (stereo not drawn),1,x,-0.41,-4,2,0.078
CCOC(=O)c1cc2ccccc2n1CCN(CC)CC,0,5*,2.5,-4,1,u
CN(C)CCNC(=O)/C(=C/c1ccc(-c2cccc([N+](=O)[O-])c2)o1)NC(=O)c1ccccc1,1,-4.5*,0.65,x,4,0.053*
C=CC[n+]1c(/C=C2\C=Cc3cc(C)ccc3N2CC)ccc2ccccc21,0,-3.4*,-1.2,-2,12,0.053*
O=C(Nc1cc(C(F)(F)F)cc(C(F)(F)F)c1)c1ccc(Cn2cc(C(F)(F)F)ccc2=O)cc1,2,x,0.45,x,1,x
COc1ccc(NC(=O)c2cc(-c3cccc(OC)c3)on2)cc1,0,-4.4*,1.2,1,3,0.081
CCc1cc(OCCCCNCc2ccccc2)ccc1Cl,1,-3.6*,0.24,-2,3,0.054*
COC(=O)N/N=C/c1ccc(OC(=O)c2ccco2)c(OC)c1,x,4.6*,0.014,-1,x,0.073
COc1ccc(C2OC(=O)CC2C(=O)NCc2ccccc2Cl)cc1OC (stereo not drawn),0,-10*,-0.045,0,4,0.078
COc1cccc(/C=N/n2c(C)nc3ccccc32)c1OC,1,-2.7,-0.034,0,3,0.074
Cn1cnnc1SCC(=O)Nc1nc(-c2ccccc2)cs1,0,x,-2.4,0,3,x
CCCOc1nc2ccccc2cc1/C=C/C(=O)O,0,0.44,-0.5,-1,6,x
CCCC(=O)Nc1nc(C)c(-c2csc(Nc3ccccc3C)n2)s1,-4,-15*,-0.93,4,4,u
Cc1cc(=O)c2cc(Cl)ccc2[nH]1,0,0.1,-0.51,1,5,x
CCOc1ccccc1NC(=O)NC1(C(=O)N2CCOCC2)CCCCC1,-3,x,-0.015,0,6,x

# Bioassay records from PubChem BioAssay.
